Source: ChEMBL document CHEMBL1150393, “Evaluation of radiolabeled (hetero)aromatic analogues of N-(2-diethylaminoethyl)-4-iodobenzamide for imaging and targeted radionuclide therapy of melanoma” (J Med Chem, 2008)
Each block holds one compound with its values, some of them ahead of it.

Key:
[1] = Binding affinity to melanin in water; set-up: concentration or dose not given beside the values; settings: tested as the 125I-labelled form
[2] = Binding affinity to melanin in phosphate buffer solution; set-up: concentration or dose not given beside the values; settings: tested as the 125I-labelled form
[3] = Biodistribution in tumor of C57BL/6 mouse bearing mouse B16-F0 cells at 0.74 to 0.92 MBq, iv after 72 hrs; assay type: ADME, organism-based, Neoplasm; settings: in vivo
Method in brief: (§1)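 [¹²⁵I]-labelled compound given iv by tail vein (0.1 µmol per mouse) to male C57BL6 mice bearing s.c. B16-F0 flank tumours (5 × 10⁵ cells in PBS). Two mice per time point were killed by CO₂, frozen in liquid nitrogen and cut into 40 µm cryosections, eight slices per mouse. Slice radioactivity was read on a multiwire proportional counter, converted to kBq/g and reported as %ID/g.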

[4] = Biodistribution in gall bladder of C57BL/6 mouse bearing mouse B16-F0 cells at 0.74 to 0.92 MBq, iv after 3 hrs; assay type: ADME, organism-based; settings: in vivo
Method in brief: (§2)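 Male C57BL6 mice with s.c. left-flank B16-F0 melanoma (5 × 10⁵ cells in PBS). Two mice per time point frozen in liquid nitrogen after CO₂ sacrifice. Eight 40 µm whole-body cryosections per mouse read by multiwire proportional counter. cpm/mm² converted to kBq/g and expressed as %ID/g.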

[5] = Biodistribution in uvea of C57BL/6 mouse bearing mouse B16-F0 cells at 0.74 to 0.92 MBq, iv after 72 hrs; assay type: ADME, organism-based, Uveal tract; settings: in vivo; method in brief: as §1
Thyroid gland [6] = assay: Biodistribution in thyroid of C57BL/6 mouse bearing mouse B16-F0 cells at 0.74 to 0.92 MBq, iv after 6 hrs; assay type: ADME, organism-based; settings: in vivo; method in brief: as §1
Liver [7] = assay: Biodistribution in liver of C57BL/6 mouse bearing mouse B16-F0 cells at 0.74 to 0.92 MBq, iv after 1 hr; assay type: ADME, organism-based; settings: in vivo; method in brief: as §2
[8] = Biodistribution in tumor of C57BL/6 mouse bearing mouse B16-F0 cells at 0.74 to 0.92 MBq, iv after 1 hr; assay type: ADME, organism-based, Neoplasm; settings: in vivo; method in brief: as §1
Thyroid gland [9] = assay: Biodistribution in thyroid of C57BL/6 mouse bearing mouse B16-F0 cells at 0.74 to 0.92 MBq, iv after 1 hr; assay type: ADME, organism-based; settings: in vivo; method in brief: as §1
[10] = Biodistribution in Stomach content of C57BL/6 mouse bearing mouse B16-F0 cells at 0.74 to 0.92 MBq, iv after 6 hrs; assay type: ADME, organism-based; settings: in vivo; method in brief: as §2
[11] = Biodistribution in intestinal content of C57BL/6 mouse bearing mouse B16-F0 cells at 0.74 to 0.92 MBq, iv after 1 hr; assay type: ADME, organism-based; settings: in vivo; method in brief: as §2
[12] = Biodistribution in uvea of C57BL/6 mouse bearing mouse B16-F0 cells at 0.74 to 0.92 MBq, iv after 3 hrs; assay type: ADME, organism-based, Uveal tract; settings: in vivo; method in brief: as §1
[13] = Ratio of drug level in tumor to lung of C57BL/6 mouse bearing mouse B16-F0 cells at 0.74 to 0.92 MBq, iv after 1 hr; assay type: ADME, organism-based; settings: in vivo
Method in brief: (§3)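 Tumour and organ radioactive concentrations came from whole-body cryosection counting (40 µm slices, eight per mouse, two mice per time) after tail-vein injection of the [¹²⁵I]-labelled compound (0.1 µmol) into male C57BL6 mice bearing s.c. B16-F0 melanoma. Each value is the ratio of the tumour concentration to the organ concentration.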

[14] = Biodistribution in tumor of C57BL/6 mouse bearing mouse B16-F0 cells at 0.74 to 0.92 MBq, iv after 3 hrs; assay type: ADME, organism-based, Neoplasm; settings: in vivo; method in brief: as §1
[15] = Biodistribution in Stomach content of C57BL/6 mouse bearing mouse B16-F0 cells at 0.74 to 0.92 MBq, iv after 1 hr; assay type: ADME, organism-based; settings: in vivo; method in brief: as §2
[16] = Biodistribution in intestinal content of C57BL/6 mouse bearing mouse B16-F0 cells at 0.74 to 0.92 MBq, iv after 6 hrs; assay type: ADME, organism-based; settings: in vivo; method in brief: as §2
[17] = Drug excretion in mouse B16-F0 cells bearing C57BL/6 mouse urine at 0.74 to 0.92 MBq, iv after 72 hrs; assay type: ADME, organism-based; settings: in vivo
Method in brief: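 Urine was collected from two B16-F0 tumour-bearing C57BL6 mice for up to 72 h after iv tail-vein injection of the [¹²⁵I]-labelled compound (0.1 µmol). Samples were counted to give cumulative urinary excretion as %ID.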

Brain = assay: Biodistribution in brain of C57BL/6 mouse bearing mouse B16-F0 cells at 0.74 to 0.92 MBq, iv after 1 hr; assay type: ADME, organism-based; settings: in vivo; method in brief: as §2
[18] = Biodistribution in tumor of C57BL/6 mouse bearing mouse B16-F0 cells at 0.74 to 0.92 MBq, iv after 24 hrs; assay type: ADME, organism-based, Neoplasm; settings: in vivo; method in brief: as §1
[19] = Biodistribution in uvea of C57BL/6 mouse bearing mouse B16-F0 cells at 0.74 to 0.92 MBq, iv after 6 hrs; assay type: ADME, organism-based, Uveal tract; settings: in vivo; method in brief: as §1
[20] = Partition coefficient, log P in phosphate buffer solution at pH 7.4; assay type: physicochemical
Method in brief: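 Shake-flask partition: 50 µM [¹²⁵I]-labelled compound in phosphate buffer pH 7.4 was mixed with 2 mL n-octanol. Each phase was γ-counted, P was taken as the octanol/buffer activity ratio, and log P was reported.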

[21] = Biodistribution in tumor of C57BL/6 mouse bearing mouse B16-F0 cells at 0.74 to 0.92 MBq, iv after 6 hrs; assay type: ADME, organism-based, Neoplasm; settings: in vivo; method in brief: as §1
[22] = Biodistribution in uvea of C57BL/6 mouse bearing mouse B16-F0 cells at 0.74 to 0.92 MBq, iv after 24 hrs; assay type: ADME, organism-based, Uveal tract; settings: in vivo; method in brief: as §1
[23] = Biodistribution in Stomach content of C57BL/6 mouse bearing mouse B16-F0 cells at 0.74 to 0.92 MBq, iv after 3 hrs; assay type: ADME, organism-based; settings: in vivo; method in brief: as §2
Thyroid gland [24] = assay: Biodistribution in thyroid of C57BL/6 mouse bearing mouse B16-F0 cells at 0.74 to 0.92 MBq, iv after 3 hrs; assay type: ADME, organism-based; settings: in vivo; method in brief: as §1
Lung = assay: Biodistribution in lung of C57BL/6 mouse bearing mouse B16-F0 cells at 0.74 to 0.92 MBq, iv after 1 hr; assay type: ADME, organism-based; settings: in vivo; method in brief: as §2
Blood = assay: Biodistribution in blood of C57BL/6 mouse bearing mouse B16-F0 cells at 0.74 to 0.92 MBq, iv after 1 hr; assay type: ADME, organism-based; settings: in vivo; method in brief: as §2
Thyroid gland [25] = assay: Biodistribution in thyroid of C57BL/6 mouse bearing mouse B16-F0 cells at 0.74 to 0.92 MBq, iv after 24 hrs; assay type: ADME, organism-based; settings: in vivo; method in brief: as §1
Liver [26] = assay: Biodistribution in liver of C57BL/6 mouse bearing mouse B16-F0 cells at 0.74 to 0.92 MBq, iv after 3 hrs; assay type: ADME, organism-based; settings: in vivo; method in brief: as §2
[27] = Ratio of drug level in tumor to liver of C57BL/6 mouse bearing mouse B16-F0 cells at 0.74 to 0.92 MBq, iv after 1 hr; assay type: ADME, organism-based; settings: in vivo; method in brief: as §3
[28] = Ratio of drug level in tumor to liver of C57BL/6 mouse bearing mouse B16-F0 cells at 0.74 to 0.92 MBq, iv after 3 hrs; assay type: ADME, organism-based; settings: in vivo; method in brief: as §3
Muscle tissue = assay: Biodistribution in muscle of C57BL/6 mouse bearing mouse B16-F0 cells at 0.74 to 0.92 MBq, iv after 1 hr; assay type: ADME, organism-based; settings: in vivo; method in brief: as §2
Spleen = assay: Biodistribution in spleen of C57BL/6 mouse bearing mouse B16-F0 cells at 0.74 to 0.92 MBq, iv after 1 hr; assay type: ADME, organism-based; settings: in vivo; method in brief: as §1
[29] = Biodistribution in intestinal content of C57BL/6 mouse bearing mouse B16-F0 cells at 0.74 to 0.92 MBq, iv after 3 hrs; assay type: ADME, organism-based; settings: in vivo; method in brief: as §2
[30] = Ratio of drug level in tumor to brain of C57BL/6 mouse bearing mouse B16-F0 cells at 0.74 to 0.92 MBq, iv after 1 hr; assay type: ADME, organism-based; settings: in vivo; method in brief: as §3
[31] = Biodistribution in uvea of C57BL/6 mouse bearing mouse B16-F0 cells at 0.74 to 0.92 MBq, iv after 1 hr; assay type: ADME, organism-based, Uveal tract; settings: in vivo; method in brief: as §1
Kidney = assay: Biodistribution in kidney of C57BL/6 mouse bearing mouse B16-F0 cells at 0.74 to 0.92 MBq, iv after 1 hr; assay type: ADME, organism-based; settings: in vivo; method in brief: as §2

- Activity [1]: 79.8%
- Activity [2]: 43.1%
Structure (SMILES): CCN(CC)CCNC(=O)c1cc2cc(I)ccc2[nH]1

- Activity [1]: 86.7%
- Activity [2]: 59%
Structure (SMILES): CCN(CC)CCNC(=O)c1c[nH]c2ccc(I)cc2c1=O

- Activity [1]: 87%
- Activity [2]: 45.2%
Structure (SMILES): CCN(CC)CCNC(=O)c1cc2c(I)cccc2cn1

- Activity [1]: 84.5%
- Activity [2]: 47.1%
Structure (SMILES): CCN(CC)CCNC(=O)c1nc2cc(I)ccc2[nH]1

- Activity [1]: 80.8%
- Activity [2]: 50.9%
Structure (SMILES): CCN(CC)CCNC(=O)c1ccc2cc(I)ccc2c1

- Drug uptake [3]: 1.7 % ID/g
- Drug uptake [4]: 65.56 % ID/g
- Drug uptake [5]: 9.22 % ID/g
- Drug uptake (Thyroid gland [6]): 139.12 % ID/g
- Drug uptake (Liver [7]): 2.21 % ID/g
- Drug uptake [8]: 12.5 % ID/g
- Drug uptake (Thyroid gland [9]): 24.03 % ID/g
- Drug uptake [10]: 18.77 % ID/g
- Drug uptake [11]: 71.13 % ID/g
- Drug uptake [12]: 19.51 % ID/g
- Ratio [13]: 3.38
- Drug uptake [14]: 10 % ID/g
- Drug uptake [15]: 20 % ID/g
- Drug uptake [16]: 37.7 % ID/g
- Activity [17]: 52.6%
- Drug uptake (Brain): 0.81 % ID/g
- Drug uptake [18]: 7.3 % ID/g
- Drug uptake [19]: 16.29 % ID/g
- logD [20]: 1.54
- Drug uptake [21]: 8.7 % ID/g
- Drug uptake [22]: 11.06 % ID/g
- Drug uptake [23]: 5.93 % ID/g
- Drug uptake (Thyroid gland [24]): 67.21 % ID/g
- Drug uptake (Lung): 3.69 % ID/g
- Drug uptake (Blood): 1.37 % ID/g
- Drug uptake (Thyroid gland [25]): 79.82 % ID/g
- Drug uptake (Liver [26]): 1.25 % ID/g
- Ratio [27]: 5.64
- Ratio [28]: 7.98
- Drug uptake (Muscle tissue): 0.77 % ID/g
- Drug uptake (Spleen): 3.88 % ID/g
- Drug uptake [29]: 73.02 % ID/g
- Ratio [30]: 15.4
- Drug uptake [31]: 16.09 % ID/g
- Drug uptake (Kidney): 5.61 % ID/g
Structure (SMILES): CCN(CC)CCNC(=O)c1cc2c([125I])cccc2s1.Cl

- Activity [1]: 44.8%
- Activity [2]: 35.3%
Structure (SMILES): CCN(CC)CCNC(=O)c1ccc2cncc(I)c2n1
